Like-named read-outs stand apart in the source and are kept apart here.
Legend:
[1] = system: BRCA1(BRCT) (six his-tagged, amino acids 1646–1859); conditions: cited from earlier work; for ΔGexp (binding free energy): Table 1; for ΔG (Exp): Table 2, brackets = error of the mean
[2] = system: BRCA1(BRCT) (six his-tagged, amino acids 1646–1859); assay: Isothermal titration calorimetry; assay type: binding
How it was run: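 His6-BRCA1 BRCT (aa 1646–1859) was expressed in E. coli BL21(DE3) RIL (1 mM IPTG), Ni-affinity purified, and dialysed into 50 mM KH2PO4 pH 7.2. Peptides were quantified by amino acid analysis, freeze-dried and redissolved in the same buffer. At 25°C, 100–900 µM peptide was titrated into 10–30 µM protein: 3 µL, then 29 × 10 µL, 3 min apart, 307 rpm. Peptide-into-buffer heats were subtracted and the data integrated.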

[3] = isothermal calorimetric data, ref [9]

Row | Substance | ΔGexp (binding free energy) ([1]; T1–T4, ref [9]) | ΔG (Exp) ([1]; ref [9]) | further results
1 | Ac-EPTF-CONH2 [Peptide T4] | No binding | no binding | binding to BRCA1(BRCT) found experimentally ([1]; in words, ref [9]): does not bind
2 | Ac-pSPVF-CONH2 [Peptide T5] | – | – | ΔGexp (binding free energy) ([1]; T5, ref [18]): -7.8 kcal/mol; ΔG (Exp) ([1]; ref [18]): −7.8 (0.1) kcal/mol; enhancement of binding by Val mutation (vs T1) [1, 3]: 0.3 kcal/mol; binding affinity compared with T1 (in words) ([1]; isothermal calorimetric study, ref [18]): practically the same binding affinity
3 | Ac-pSATF-CONH2 [Peptide T2] | -6.7 kcal/mol | −6.7 (0.3) kcal/mol | –
4 | Ac-pSPTF-CONH2 [Peptide T1] | -7.5 kcal/mol | −7.5 (0.2) kcal/mol | –
5 | Ac-pSPAF-CONH2 [Peptide T3] | -5.9 kcal/mol | −5.9 (0.2) kcal/mol | loss in binding affinity caused by Thr→Ala mutation (vs T1) [1, 3]: 1.6 kcal/mol
6 | Ac-Nap-pSPTF-CONH2 [Peptide P7] | – | – | ΔΔG, increase in binding affinity compared to T1 ([2]; P7 vs T1, ITC): 0.3 kcal/mol; ΔG (Exp) ([2]; Table 2, brackets = error of the mean, ITC, 25°C, 50 mM KH2PO4 pH = 7.2): −7.8 (0.1) kcal/mol
